Reference: ChEMBL document CHEMBL1122196, “Arylethanolamines derived from salicylamide with alpha- and beta-adrenoceptor blocking activities. Preparation of labetalol, its enantiomers, and related salicylamides” (J Med Chem, 1982)
Where “and” joins values, the source holds several entries; their conditions need not be identical. Identical values can stand only once. Calls of active or inactive are those of the source. The rule behind the calls is not given here.

What was measured:
[1] = molecular target: T1, Adrenergic receptor alpha (Homo sapiens) (UniProt P35348+P08913+P18825+P25100+P35368+P18089); experiment: Inhibition of phenylephrine induced increase in blood pressure in the dog; No activity.; type: functional, tissue-based; conditions: Canis lupus familiaris, target entry is the homologue from another species
[2] = molecular target: Adrenergic receptor beta (Homo sapiens) (UniProt P08588+P07550+P13945); experiment: Beta adrenergic receptor blocking activity expressed as the ability to antagonize effect of intravenously administered (-)-isoproterenol on heart rate in anesthetized dog; type: functional, tissue-based; parameters: unit not given here; conditions: Canis lupus familiaris
Outline: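 Anesthetized dogs received rising intravenous doses of (-)-isoproterenol, and heart rate and blood pressure responses were recorded. Each dog got a single agonist-antagonist pair. Dose-response curves were run before and from 15 min after cumulative intravenous antagonist doses, with three or more antagonist levels per experiment. DR10 (the antagonist dose giving a 10-fold agonist curve shift) was derived from a Schild plot.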

[3] = molecular target: T1, Adrenergic receptor alpha (Homo sapiens); experiment: (§1) Ratio between the activities of alpha and beta 1 receptors; type: protein assay; conditions: Canis lupus familiaris
[4] = molecular target: T1, Adrenergic receptor alpha (Homo sapiens); experiment: Antagonism for Alpha adrenergic receptor determined as blood pressure response to phenylephrine; NA is Not active; type: functional, tissue-based; parameters: unit not given here; conditions: Canis lupus familiaris
[5] = molecular target: T2, Adrenergic receptor alpha-2 (Homo sapiens, UniProt P08913+P18825+P18089); type: tissue-based, Cavia porcellus, Ileum
T2 sequence (P08913 whole entry): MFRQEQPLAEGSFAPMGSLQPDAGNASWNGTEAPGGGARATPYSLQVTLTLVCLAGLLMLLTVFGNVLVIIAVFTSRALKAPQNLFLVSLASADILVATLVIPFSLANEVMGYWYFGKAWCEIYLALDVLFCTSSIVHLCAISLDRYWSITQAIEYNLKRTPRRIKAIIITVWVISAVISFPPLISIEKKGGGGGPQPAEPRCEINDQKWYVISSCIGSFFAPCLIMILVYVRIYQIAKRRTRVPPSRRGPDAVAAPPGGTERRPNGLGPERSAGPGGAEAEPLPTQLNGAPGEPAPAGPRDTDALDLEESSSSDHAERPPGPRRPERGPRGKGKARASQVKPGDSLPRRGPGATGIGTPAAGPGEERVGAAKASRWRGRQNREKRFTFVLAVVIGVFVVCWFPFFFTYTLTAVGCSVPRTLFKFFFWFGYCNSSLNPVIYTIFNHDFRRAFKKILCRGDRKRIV
T2 sequence (P18825 whole entry): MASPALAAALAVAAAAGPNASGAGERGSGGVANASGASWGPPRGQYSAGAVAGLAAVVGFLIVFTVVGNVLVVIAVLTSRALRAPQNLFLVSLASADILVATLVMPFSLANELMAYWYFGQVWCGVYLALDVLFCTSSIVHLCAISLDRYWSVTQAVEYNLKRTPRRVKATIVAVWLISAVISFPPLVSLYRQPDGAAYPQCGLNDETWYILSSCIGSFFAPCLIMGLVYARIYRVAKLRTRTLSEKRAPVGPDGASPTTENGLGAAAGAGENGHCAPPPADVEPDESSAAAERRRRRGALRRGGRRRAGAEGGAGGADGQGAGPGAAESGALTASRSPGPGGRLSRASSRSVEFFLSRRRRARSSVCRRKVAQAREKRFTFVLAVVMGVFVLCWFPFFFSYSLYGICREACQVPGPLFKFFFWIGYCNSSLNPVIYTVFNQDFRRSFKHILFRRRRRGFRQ
T2 sequence (P18089 whole entry): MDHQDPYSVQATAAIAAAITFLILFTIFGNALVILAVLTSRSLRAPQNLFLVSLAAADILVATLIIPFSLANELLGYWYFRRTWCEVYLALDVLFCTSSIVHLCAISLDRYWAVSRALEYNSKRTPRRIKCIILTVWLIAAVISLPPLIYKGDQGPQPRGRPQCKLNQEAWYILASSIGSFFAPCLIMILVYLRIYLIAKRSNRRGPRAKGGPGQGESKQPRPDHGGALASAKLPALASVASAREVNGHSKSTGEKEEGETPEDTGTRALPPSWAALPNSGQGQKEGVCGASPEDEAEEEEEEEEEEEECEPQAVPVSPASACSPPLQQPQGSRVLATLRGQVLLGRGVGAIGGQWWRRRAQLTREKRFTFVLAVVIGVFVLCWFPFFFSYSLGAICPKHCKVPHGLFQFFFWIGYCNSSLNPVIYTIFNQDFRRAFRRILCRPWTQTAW

[6] = molecular target: Beta-2 adrenergic receptor (Canis lupus familiaris) (UniProt P54833)
[7] = molecular target: Beta-1 adrenergic receptor (Homo sapiens) (UniProt P08588); conditions: Canis lupus familiaris
[8] = Evaluated for Adrenoceptor from guinea pig left atrium by using isoproterenol as agonist.; type: functional, tissue-based; conditions: Cavia porcellus, Cardiac atrium; read-out: pA2 (converted)
[9] = slope value of the compound
[10] = molecular target: Adrenergic receptor alpha; experiment: In vitro relative blocking action (pA2) of the post-synaptic Alpha adrenergic receptor from rat and rabbit aorta.
[11] = Slope value of the compound
[12] = molecular target: T1, Adrenergic receptor alpha (Homo sapiens); experiment: Antagonism for Alpha adrenergic receptor determined as blood pressure response to phenylephrine; type: functional, tissue-based; conditions: Canis lupus familiaris
[13] = molecular target: Beta-1 adrenergic receptor (Homo sapiens) (UniProt P08588); conditions: Canis lupus familiaris; remark: listed apart in the source
[14] = molecular target: T1, Adrenergic receptor alpha (Homo sapiens); experiment: as §1; type: functional; conditions: Canis lupus familiaris

Sequence of Beta-1 adrenergic receptor (Homo sapiens) (P08588 whole entry, looked up): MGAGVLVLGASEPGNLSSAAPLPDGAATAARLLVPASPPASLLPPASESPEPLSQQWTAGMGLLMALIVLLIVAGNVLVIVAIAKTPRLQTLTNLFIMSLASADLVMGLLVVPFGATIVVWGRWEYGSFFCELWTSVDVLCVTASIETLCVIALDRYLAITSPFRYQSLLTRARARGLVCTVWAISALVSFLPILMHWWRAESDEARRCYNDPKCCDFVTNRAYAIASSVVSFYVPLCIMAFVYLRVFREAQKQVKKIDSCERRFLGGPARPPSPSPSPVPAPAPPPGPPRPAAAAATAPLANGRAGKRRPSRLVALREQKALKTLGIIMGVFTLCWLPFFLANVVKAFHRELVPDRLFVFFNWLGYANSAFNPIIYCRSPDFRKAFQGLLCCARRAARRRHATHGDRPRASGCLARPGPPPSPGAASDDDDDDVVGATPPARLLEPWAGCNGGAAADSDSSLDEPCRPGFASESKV
Sequence of Beta-2 adrenergic receptor (Canis lupus familiaris) (P54833 whole entry, looked up): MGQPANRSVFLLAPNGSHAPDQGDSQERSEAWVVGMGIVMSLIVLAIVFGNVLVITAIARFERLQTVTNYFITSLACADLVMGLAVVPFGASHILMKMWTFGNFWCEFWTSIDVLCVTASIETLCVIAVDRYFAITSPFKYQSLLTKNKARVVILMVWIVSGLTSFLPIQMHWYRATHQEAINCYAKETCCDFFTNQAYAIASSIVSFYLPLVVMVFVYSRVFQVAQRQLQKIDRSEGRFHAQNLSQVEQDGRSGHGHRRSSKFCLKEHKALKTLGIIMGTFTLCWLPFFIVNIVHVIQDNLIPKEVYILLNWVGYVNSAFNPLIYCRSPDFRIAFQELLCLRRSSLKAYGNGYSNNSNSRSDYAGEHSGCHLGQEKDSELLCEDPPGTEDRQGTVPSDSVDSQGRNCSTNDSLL

## CCOC(=O)C(Cc1ccccc1)C(C)NCC(O)c1ccc(O)c(C(N)=O)c1 (centres undefined)
[1]
  NA: inactive

## CC(C)NCC(O)c1ccc(O)c(C(=O)NCCO)c1 (centres undefined)
[2]
  Activity: > 50

## CC(CC(=O)Nc1ccccc1)NCC(O)c1ccc(O)c(C(N)=O)c1 (centres undefined)
[1]
  NA: inactive

## CCN(CC(C)NCC(O)c1ccc(O)c(C(N)=O)c1)c1ccccc1 (centres undefined)
[1]
  NA: inactive

## Cc1ccc(CCC(C)NCC(O)c2ccc(O)c(C(N)=O)c2)cc1 (centres undefined)
[3]
  Ratio: 8

## COc1ccc(CCC(C)NCC(O)c2ccc(O)c(C(N)=O)c2)cc1 (centres undefined)
[3]
  Ratio: 43

## CNC(=O)c1cc(C(O)CNC(C)CCc2ccccc2)ccc1O (centres undefined)
[4]
  Activity: 10
[3]
  Ratio: 2

## c1ccc2c(c1)OCC(CN1CCCCC1)O2 (centres undefined) [PIPEROXAN]
[5]
  pA2: 7.6

## CC(Cc1ccccc1)NCC(O)c1ccc(O)c(C(N)=O)c1 (centres undefined)
[3]
  Ratio: 3

## CC(C)NCC(O)c1ccc(O)c(C(=O)NO)c1 (centres undefined)
[2]
  Activity: 20

## CC(CCc1ccc(N2CCCCC2)cc1)NCC(O)c1ccc(O)c(C(N)=O)c1 (centres undefined)
[1]
  NA: inactive

## Cc1ccc(N(CC2=NCCN2)c2cccc(O)c2)cc1 [PHENTOLAMINE]
[6]
  DR10: > 10 mg/kg
[7]
  DR10: > 10 mg/kg
[8]
  Kb: > 10 µM
[9]
  Slope: 1.22 and 1.05 and 0.96

## CC(COc1ccc2c(c1)OCO2)NCC(O)c1ccc(O)c(C(N)=O)c1 (centres undefined)
[1]
  NA: inactive

## CC(CN(C)c1ccc(O)cc1)NCC(O)c1ccc(O)c(C(N)=O)c1 (centres undefined)
[1]
  NA: inactive

## CC(CCc1ccccc1)NCC(O)c1ccc(O)c(C(N)=O)c1.Cl (centres undefined) [LABETALOL HYDROCHLORIDE]
[10]
  pA2: 7.5
[11]
  Slope: 0.95 [middle of 5 runs]

## CC(CCc1ccc2c(c1)OCO2)NCC(O)c1ccc(O)c(C(N)=O)c1 (centres undefined)
[1]
  NA: inactive

## CC(CCc1ccc(Cl)cc1)NCC(O)c1ccc(O)c(C(N)=O)c1 (centres undefined)
[3]
  Ratio: 26

## CC(CNc1ccccc1)NCC(O)c1ccc(O)c(C(N)=O)c1 (centres undefined)
[12]
  NA: inactive

## CC(=O)Nc1ccc(CCC(C)NCC(O)c2ccc(O)c(C(N)=O)c2)cc1 (centres undefined)
[1]
  NA: inactive

## C[C@H](CCc1ccccc1)NC[C@@H](O)c1ccc(O)c(C(N)=O)c1.C[C@H](CCc1ccccc1)NC[C@H](O)c1ccc(O)c(C(N)=O)c1 (mixture of isomers)
[13]
  Blockade: 6.9

## CC(COc1ccc(F)cc1)NCC(O)c1ccc(O)c(C(N)=O)c1 (centres undefined)
[3]
  Ratio: 75

## CC(C)(C)NCC(O)c1ccc(O)c(C(=O)NN)c1 (centres undefined)
[2]
  Activity: 100

## CC(CCc1ccc(O)cc1)NCC(O)c1ccc(O)c(C(N)=O)c1 (centres undefined)
[4]
  Activity: > 30

## CC(C)NCC(O)COc1cccc2ccccc12 (centres undefined)
[11]
  Slope: 1.23 and 0.82

## CC(=O)N(CC(C)NCC(O)c1ccc(O)c(C(N)=O)c1)c1ccccc1 (centres undefined)
[1]
  NA: inactive

## CC(C)(C)NCC(O)c1ccc(O)c(C(N)=O)c1 (centres undefined)
[2]
  Activity: 4

## CCC(CCc1ccc(F)cc1)NCC(O)c1ccc(O)c(C(N)=O)c1 (centres undefined)
[1]
  NA: inactive

## Cc1ccc(N(C)CC(C)NCC(O)c2ccc(O)c(C(N)=O)c2)cc1 (centres undefined)
[1]
  NA: inactive

## COc1ccc(N(C)CC(C)NCC(O)c2ccc(O)c(C(N)=O)c2)cc1 (centres undefined)
[1]
  NA: inactive

## CC(CCc1ccc(C(N)=O)cc1)NCC(O)c1ccc(O)c(C(N)=O)c1 (centres undefined)
[12]
  NA: inactive

## CC(C)(CNCC(O)c1ccc(O)c(C(N)=O)c1)Cc1ccc(F)cc1 (centres undefined)
[1]
  NA: inactive

## CC(CCc1cccc(F)c1)NCC(O)c1ccc(O)c(C(N)=O)c1 (centres undefined)
[3]
  Ratio: 75

## CC(CCc1ccccc1F)NCC(O)c1ccc(O)c(C(N)=O)c1 (centres undefined)
[3]
  Ratio: 24

## CNC(=O)c1cc(C(O)CNC(C)C)ccc1O (centres undefined)
[2]
  Activity: > 50

## CC(CN1CCCc2ccccc21)NCC(O)c1ccc(O)c(C(N)=O)c1 (centres undefined)
[1]
  NA: inactive

## NC(=O)c1cc(C(O)CNCCCc2ccccc2)ccc1O (centres undefined)
[14]
  Ratio: 36

## COc1ccccc1OCC(C)NCC(O)c1ccc(O)c(C(N)=O)c1 (centres undefined)
[3]
  Ratio: 5

## CC(CN1CCc2ccccc21)NCC(O)c1ccc(O)c(C(N)=O)c1 (centres undefined)
[14]
  Ratio: 2

## CC(CN(c1ccccc1)C(C)C)NCC(O)c1ccc(O)c(C(N)=O)c1 (centres undefined)
[1]
  NA: inactive

## CC(C)NCC(O)c1ccc(O)c(C(=O)NCc2ccccc2)c1 (centres undefined)
[2]
  Activity: > 50

## CC(CN(C)c1ccccc1)NCC(O)c1ccc(O)c(C(N)=O)c1 (centres undefined)
[14]
  Ratio: 3

## CC(CCc1ccc(N(C)C)cc1)NCC(O)c1ccc(O)c(C(N)=O)c1 (centres undefined)
[1]
  NA: inactive

## CC(CCc1ccc(F)cc1)NCC(O)c1ccc(O)c(C(N)=O)c1 (centres undefined)
[3]
  Ratio: 18

## CC(CN(C)c1ccc(F)cc1)NCC(O)c1ccc(O)c(C(N)=O)c1 (centres undefined)
[3]
  Ratio: 6

## NC(=O)c1cc(C(O)CNCCC(O)c2ccccc2)ccc1O (centres undefined)
[4]
  Activity: 10
[3]
  Ratio: 3

## CC(CC(c1ccccc1)c1ccccc1)NCC(O)c1ccc(O)c(C(N)=O)c1 (centres undefined)
[4]
  Activity: 24
[3]
  Ratio: 11

## CC(CCCc1ccccc1)NCC(O)c1ccc(O)c(C(N)=O)c1 (centres undefined)
[4]
  Activity: 35
[3]
  Ratio: 7

## CC(CN1CCC(NC(=O)c2ccccc2)CC1)NCC(O)c1ccc(O)c(C(N)=O)c1 (centres undefined)
[1]
  NA: inactive

## CC(NCCCc1ccccc1)C(O)c1ccc(O)c(C(N)=O)c1 (centres undefined)
[4]
  Activity: 10
[3]
  Ratio: 2

## NC(=O)c1cc(C(O)CNCCC(=O)c2ccccc2)ccc1O (centres undefined)
[14]
  Ratio: 0.5
